For 41 molecules, IC50 results are on record in ChEMBL document CHEMBL4017500 (J Med Chem, 2017).

Test [1] in a line: Inhibition of bacterial MBP-fused NDM1 expressed in Escherichia coli BL21(DE3) ausing chromacef as substrate preincubated for 20 mins followed by substrate addition measured after 0.3 mins. On the set-up: species or system Bacteria. The gist of the method: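 Preincubated 20 min, then 3 μM substrate (~3×KM) added. A442 followed ~0.3 min at 25 °C. Activity scaled to uninhibited (100%) and no-enzyme (0%) controls, fitted to a Hill-type equation.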

Test [2] in a line: Inhibition of bacterial MBP-fused NDM1 expressed in Escherichia coli BL21(DE3) ausing fluorocillin as substrate preincubated for 20 mins followed by substrate addition measured at 1 sec time interval for 25 mins by fluorescence assay. On the set-up: species or system Bacteria. The gist of the method: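 NDM-1 pre-incubated 20 min with inhibitor (final 100 μM to 1 nM) in 50 mM HEPES pH 7.0 with 2 mM CHAPS. Reaction started with fluorocillin (final 87 nM, below KM), NDM-1 final 25 pM. Fluorescence read at λex/em 495/525 nm, 10 reads over ~25 min.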

Structures are written as SMILES.

Turning to `COc1ccc(NC(=O)c2cccc(C(=O)O)n2)cc1`, the IC50 in test [1] is over 50000 nM.
On to `CN(C)c1ccc(-c2cc(C(=O)O)nc(C(=O)O)c2)cc1`, for which the IC50 in test [2] turned out to be 190 nM; in test [1], 570 nM.
`O=C(O)c1cccc(C(=O)NCCc2cccs2)n1`: in test [1], the IC50 is over 50000 nM.
Same read-out and setting: the same measure for `CC(C)[C@@H](NC(=O)c1cccc(C(=O)O)n1)C(=O)O`: 22000 nM.
With `O=C(O)c1cc(-c2ccc(O)cc2)cc(C(=O)O)n1`, the IC50 in test [2] was determined as 390 nM; in test [1], 660 nM.
Take `O=C(O)c1cccc(C(=O)NCc2ccc3c(c2)OCO3)n1`: the IC50 in test [1] is over 50000 nM.
Regarding `CN(C)c1cccc(-c2cc(C(=O)O)nc(C(=O)O)c2)c1`, the values for the IC50 in test [2] and in test [1] were 430 nM and 820 nM, respectively.
For `O=C(Nc1cccc(-c2cc(C(=O)O)nc(C(=O)O)c2)c1)c1ccccc1` the same measures were 130 nM and 860 nM.
For `CC(=O)Nc1cccc(-c2cc(C(=O)O)nc(C(=O)O)c2)c1`, the IC50 in test [2] stood at 930 nM; in test [1], 990 nM.
`O=C(O)c1cc(NCCc2ccccc2)cc(C(=O)O)n1` returned a concentration for half-maximal inhibition (IC50) in test [1] of 9100 nM.
Consider `O=C(O)c1cc(NCc2cccs2)cc(C(=O)O)n1`, for which, in test [1], 5200 nM corresponded to half-maximal inhibition (IC50).
Same read-out and setting: as for `O=C(O)c1cc(Cl)cc(C(=O)O)n1`, the figure is 5000 nM; as for `O=C(O)c1cc(NCc2ccco2)cc(C(=O)O)n1`, 4900 nM.
Take `O=C(O)c1cc(NCc2ccccc2)cc(C(=O)O)n1`: in test [1], half-maximal inhibition (IC50) was put at 8400 nM.
`O=C(O)c1cc(Nc2ccccc2)cc(C(=O)O)n1` registered a 50% inhibitory concentration (IC50) in test [1] of 3400 nM. This IC50 lies about 2.5-fold lower than the previous one.
In the case of `COc1cccc(-c2cc(C(=O)O)nc(C(=O)O)c2)c1`, the results for the IC50 in test [2] and in test [1] were 1070 nM and 800 nM, respectively.
Consider `O=C(O)c1cccc(C(=O)NCc2ccco2)n1`, for which the IC50 in test [1] was over 50000 nM.
The same measure, in the same setting: the same measure for `CN(C)c1cc(C(=O)O)nc(C(=O)O)c1`: 13600 nM.
In turn, `O=C(O)c1cc(-c2ccccc2)cc(C(=O)O)n1` showed an IC50 in test [1] of 990 nM. This IC50 lies about 14-fold lower than the previous one.
On to `COc1ccccc1-c1cc(C(=O)O)nc(C(=O)O)c1`, for which the IC50 in test [2] and in test [1] was 500 nM each time.
In test [1], `O=C(O)c1cccc(C(=O)NCc2ccccc2)n1` showed an IC50 of over 50000 nM.
Same read-out and setting: the same measure for `COc1ccc(CNc2cc(C(=O)O)nc(C(=O)O)c2)cc1`: 7200 nM.
`O=C(O)c1cccc(C(=O)NCc2cccs2)n1` gave an IC50 in test [1] of over 50000 nM.
On the same count and under the same terms, as for `COc1ccc(CNC(=O)c2cccc(C(=O)O)n2)cc1`, the figure is over 50000 nM; as for `O=C(O)c1cccc(C(=O)NCC2CCCO2)n1` (stereo not drawn), over 50000 nM.
In test [1], `CC(C)CNC(=O)c1cccc(C(=O)O)n1` returned an IC50 of over 50000 nM.
`O=C(O)c1cccc(C(=O)NC2CCCC2)n1` registered an IC50 in test [1] of over 50000 nM.
With `O=C(O)c1cc(-c2ccccc2O)cc(C(=O)O)n1`, the IC50 is 130 nM in test [2] and 520 nM in test [1].
As for `O=C(O)c1cccc(C(=O)NC2CCCCC2)n1`, the concentration for half-maximal inhibition (IC50) in test [1] is over 50000 nM.
As for `CC(C)NC(=O)c1cccc(C(=O)O)n1`, the IC50 in test [1] was over 50000 nM.
Molecule `O=C(O)CNC(=O)c1cccc(C(=O)O)n1` showed an IC50 in test [1] of 49000 nM.
Turning to `O=C(O)c1cc(NCc2ccc3c(c2)OCO3)cc(C(=O)O)n1`, inhibition in test [1] was half-maximal at 5800 nM (IC50). Compared with the last molecule, the IC50 is about 8.4-fold lower.
As to `O=C(O)c1cc(-c2cccc(O)c2)cc(C(=O)O)n1`, the figures for the 50% inhibitory concentration (IC50) in test [2] and in test [1] were 430 nM and 600 nM, respectively.
In the same order, the values of `COc1ccc(-c2cc(C(=O)O)nc(C(=O)O)c2)cc1` are 380 nM and 430 nM.
For the molecule `O=C(O)c1cccc(C(=O)NCCc2ccccc2)n1`, the IC50 in test [1] is over 50000 nM.
Take `O=C(O)c1cccc(-c2cc(C(=O)O)nc(C(=O)O)c2)c1`: the IC50 in test [2] is 200 nM; in test [1], 890 nM.
Turning to `Nc1ccc(-c2cc(C(=O)O)nc(C(=O)O)c2)cc1`, the results for the IC50 in test [2] and in test [1] were 540 nM and 1030 nM, respectively.
Regarding `O=C(O)c1cccc(C(=O)Nc2ccccc2)n1`, in test [1], the half-maximal inhibitory concentration (IC50) was over 50000 nM.
`O=C(O)c1cccc(C(=O)N2CCCCC2)n1` came in with an IC50 in test [1] of over 50000 nM.
Same read-out and setting: the same measure for `O=C(O)c1cccc(C(=O)NCc2nccs2)n1`: 24000 nM.
On the same count and under the same terms, as for `COc1ccc(Nc2cc(C(=O)O)nc(C(=O)O)c2)cc1`, the figure is 4500 nM.
